In PMC8237303 (Heliyon, 2021):

Legend:
[1] = tested on: Ca channel (Type L, Phenylalkylamine); assay: [3H]-; assay type: binding; settings: 0.1 mM l-menthol; Rat cerebral cortex
[2] = tested on: Bombesin receptor (Non-selective); assay: [125I]-Bombesin binding assay; settings: 0.1 mM l-menthol; Rat whole brain
[3] = target: Adenosine A2a receptor (Human) (Homo sapiens, UniProt P29274); assay: [3H]-CGS21680 binding assay; settings: 0.1 mM l-menthol; Human recombinant
[4] = target: Histamine H2 receptor (Human) (Homo sapiens, UniProt P25021); assay: [3H]-Tiotidine binding assay; settings: 0.1 mM l-menthol; Human recombinant
Sequence of Histamine H2 receptor (Human) (P25021 whole entry): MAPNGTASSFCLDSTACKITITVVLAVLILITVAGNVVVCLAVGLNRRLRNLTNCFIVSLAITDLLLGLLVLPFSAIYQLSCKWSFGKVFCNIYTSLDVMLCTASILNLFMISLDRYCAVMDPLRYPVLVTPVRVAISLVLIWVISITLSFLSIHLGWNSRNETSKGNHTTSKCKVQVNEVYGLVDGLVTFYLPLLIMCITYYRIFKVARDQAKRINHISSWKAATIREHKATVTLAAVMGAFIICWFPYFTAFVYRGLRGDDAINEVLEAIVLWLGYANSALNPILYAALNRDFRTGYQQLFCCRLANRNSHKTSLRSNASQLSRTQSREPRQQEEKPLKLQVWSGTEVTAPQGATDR

[5] = target: Angiotensin AT1 receptor (Human) (Homo sapiens, UniProt P30556); assay: [125I]-Angiotensin II; assay type: binding; settings: 0.1 mM l-menthol; Human recombinant
[6] = tested on: Leukotriene B4 receptor; assay: [3H]-Leukotriene B4 binding assay; settings: 0.1 mM l-menthol; Guinea pig lung
[7] = tested on: GABA transporter; assay: gamma-[3H]-Aminobutyric Acid; assay type: binding; settings: 0.1 mM l-menthol; Rat cerebral cortex; in the presence of isoguvacine hydrochloride and S (−)-baclofen hydrochloride
[8] = target: Cannabinoid CB1 receptor (Human) (Homo sapiens, UniProt P21554); assay: [3H]-CP-55,940 binding assay; settings: 0.1 mM l-menthol; Human recombinant
Sequence of Cannabinoid CB1 receptor (Human) (P21554 whole entry): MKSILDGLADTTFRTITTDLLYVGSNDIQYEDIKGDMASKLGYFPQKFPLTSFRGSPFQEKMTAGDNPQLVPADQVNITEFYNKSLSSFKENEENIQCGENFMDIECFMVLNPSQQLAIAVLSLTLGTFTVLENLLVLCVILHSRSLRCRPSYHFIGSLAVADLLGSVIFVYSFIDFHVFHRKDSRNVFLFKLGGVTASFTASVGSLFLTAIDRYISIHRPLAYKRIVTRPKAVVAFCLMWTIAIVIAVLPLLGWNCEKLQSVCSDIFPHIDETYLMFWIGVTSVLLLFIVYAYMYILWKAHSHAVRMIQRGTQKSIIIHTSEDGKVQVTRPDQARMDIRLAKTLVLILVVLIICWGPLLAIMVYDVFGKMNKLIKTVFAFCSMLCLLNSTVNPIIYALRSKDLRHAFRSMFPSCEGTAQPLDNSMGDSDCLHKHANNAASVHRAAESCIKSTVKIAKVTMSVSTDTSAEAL

[9] = target: Cannabinoid CB2 receptor (Human) (Homo sapiens, UniProt P34972); assay: [3H]-CP-55,940 binding assay; settings: 0.1 mM l-menthol; Human recombinant
Sequence of Cannabinoid CB2 receptor (Human) (P34972 whole entry): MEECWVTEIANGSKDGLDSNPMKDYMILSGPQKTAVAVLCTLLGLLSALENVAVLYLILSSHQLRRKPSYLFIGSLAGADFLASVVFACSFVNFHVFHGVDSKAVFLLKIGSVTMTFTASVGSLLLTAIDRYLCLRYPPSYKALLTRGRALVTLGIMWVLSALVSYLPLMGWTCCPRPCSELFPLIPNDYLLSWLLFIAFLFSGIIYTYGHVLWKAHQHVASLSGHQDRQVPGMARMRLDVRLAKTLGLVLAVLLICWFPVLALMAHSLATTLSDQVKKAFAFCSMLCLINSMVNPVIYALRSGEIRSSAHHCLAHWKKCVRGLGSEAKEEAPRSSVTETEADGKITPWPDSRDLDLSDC

[10] = target: Adenosine A3 receptor (Human) (Homo sapiens, UniProt P0DMS8); assay: [125I]-AB-MECA binding assay; settings: 0.1 mM l-menthol; Human recombinant
[11] = target: Norepinephrine transporter (Human) (Homo sapiens, UniProt P23975); assay: [3H]-Nisoxetine hydrochloride binding assay; settings: 0.1 mM l-menthol; Human recombinant
[12] = target: α2C-Adrenergic receptor (Human) (Homo sapiens, UniProt P18825); assay: [3H]-Rauwolscine hydrochloride binding assay; settings: 0.1 mM l-menthol; Human recombinant
[13] = tested on: Monoamine transporter; assay: [3H]-α-Dihydrotetrabenazine binding assay; settings: 0.1 mM l-menthol; Rabbit platelet
[14] = tested on: Imidazoline receptor (Central); assay: [3H]RX 781094; assay type: binding; settings: 0.1 mM l-menthol; Rat cerebral cortex
[15] = target: Melatonin MT1 receptor (Human) (Homo sapiens, UniProt P48039); assay: [125I]-Melatonin binding assay; settings: 0.1 mM l-menthol; Human recombinant
Sequence of Melatonin MT1 receptor (Human) (P48039 whole entry): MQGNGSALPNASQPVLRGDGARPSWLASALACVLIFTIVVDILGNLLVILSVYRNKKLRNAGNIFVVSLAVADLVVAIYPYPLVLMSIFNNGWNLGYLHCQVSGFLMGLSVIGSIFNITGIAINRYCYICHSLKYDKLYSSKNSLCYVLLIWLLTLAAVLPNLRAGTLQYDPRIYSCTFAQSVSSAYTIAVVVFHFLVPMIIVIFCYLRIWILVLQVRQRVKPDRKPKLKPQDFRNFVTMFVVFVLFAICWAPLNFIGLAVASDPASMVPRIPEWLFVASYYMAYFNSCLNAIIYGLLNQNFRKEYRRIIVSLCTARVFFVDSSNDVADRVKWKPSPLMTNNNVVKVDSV

[16] = target: α1A-Adrenergic receptor (Rattus norvegicus, UniProt P43140); assay: [3H]-Prazosin binding assay; settings: 0.1 mM l-menthol; Rat submandibular gland
[17] = tested on: K channel KA; assay: [125I]-Dendrotoxin binding assay; settings: 0.1 mM l-menthol; Rat cerebral cortex
[18] = target: Neurokinin NK3 receptor (Human) (Homo sapiens, UniProt P29371); assay: [125I]-Neurokinin B; assay type: binding; settings: 0.1 mM l-menthol; Human recombinant
Sequence of Neurokinin NK3 receptor (Human) (P29371 whole entry): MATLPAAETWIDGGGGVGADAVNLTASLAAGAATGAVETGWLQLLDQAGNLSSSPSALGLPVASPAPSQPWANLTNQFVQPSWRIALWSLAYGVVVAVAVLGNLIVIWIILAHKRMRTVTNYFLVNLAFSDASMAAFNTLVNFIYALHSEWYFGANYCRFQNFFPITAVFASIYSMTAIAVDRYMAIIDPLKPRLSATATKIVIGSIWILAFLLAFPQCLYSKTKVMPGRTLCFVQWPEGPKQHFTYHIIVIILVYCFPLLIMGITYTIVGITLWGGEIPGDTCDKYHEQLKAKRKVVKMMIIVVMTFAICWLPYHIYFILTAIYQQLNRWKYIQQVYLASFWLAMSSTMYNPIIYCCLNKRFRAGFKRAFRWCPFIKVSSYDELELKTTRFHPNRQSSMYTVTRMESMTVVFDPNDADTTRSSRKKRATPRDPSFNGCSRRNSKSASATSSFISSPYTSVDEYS

[19] = tested on: Glutamate (NMDA polyamine site); assay: [3H]-Ifenprodil binding assay; settings: 0.1 mM l-menthol; Rat cerebral cortex
[20] = target: Neurokinin NK1 receptor (Human) (Homo sapiens, UniProt P25103); assay: [125I]-Substance P binding assay; settings: 0.1 mM l-menthol; Human recombinant
[21] = target: α2B-Adrenergic receptor (Human) (Homo sapiens, UniProt P18089); assay type: binding
Sequence of α2B-Adrenergic receptor (Human) (P18089 whole entry): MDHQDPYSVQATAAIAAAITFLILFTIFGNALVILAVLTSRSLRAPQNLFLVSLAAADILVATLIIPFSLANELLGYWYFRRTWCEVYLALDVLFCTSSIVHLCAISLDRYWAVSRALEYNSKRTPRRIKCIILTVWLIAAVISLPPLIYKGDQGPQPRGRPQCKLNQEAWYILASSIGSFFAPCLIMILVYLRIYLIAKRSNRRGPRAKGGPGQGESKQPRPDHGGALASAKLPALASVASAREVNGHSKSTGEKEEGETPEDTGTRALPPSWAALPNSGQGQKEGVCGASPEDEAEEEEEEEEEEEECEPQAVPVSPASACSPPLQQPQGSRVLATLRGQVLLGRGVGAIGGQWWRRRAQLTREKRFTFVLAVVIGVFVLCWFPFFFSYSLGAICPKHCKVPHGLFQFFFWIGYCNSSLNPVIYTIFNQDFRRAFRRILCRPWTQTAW

[22] = tested on: K Channel SkCa; assay: [125I]-Apamin binding assay; settings: 0.1 mM l-menthol; Rat whole brain
[23] = target: Serotonin 5HT3 receptor (Human) (Homo sapiens, UniProt P46098); assay: [3H]-GR65630 binding assay; settings: 0.1 mM l-menthol; Human recombinant
[24] = target: α1B-Adrenergic receptor (Rattus norvegicus, UniProt P15823); assay: [3H]-Prazosin binding assay; settings: 0.1 mM l-menthol; Rat liver
[25] = target: GABA B receptor (Rattus norvegicus, UniProt Q9Z0U4); assay: gamma-[3H]-Aminobutyric Acid; assay type: binding; settings: 0.1 mM l-menthol; Rat cerebellum
[26] = target: Prostanoid EP2 receptor (Human) (Homo sapiens, UniProt P43116); assay: [3H]-Prostaglandin E2 binding assay; settings: 0.1 mM l-menthol; Human recombinant
Sequence of Prostanoid EP2 receptor (Human) (P43116 whole entry): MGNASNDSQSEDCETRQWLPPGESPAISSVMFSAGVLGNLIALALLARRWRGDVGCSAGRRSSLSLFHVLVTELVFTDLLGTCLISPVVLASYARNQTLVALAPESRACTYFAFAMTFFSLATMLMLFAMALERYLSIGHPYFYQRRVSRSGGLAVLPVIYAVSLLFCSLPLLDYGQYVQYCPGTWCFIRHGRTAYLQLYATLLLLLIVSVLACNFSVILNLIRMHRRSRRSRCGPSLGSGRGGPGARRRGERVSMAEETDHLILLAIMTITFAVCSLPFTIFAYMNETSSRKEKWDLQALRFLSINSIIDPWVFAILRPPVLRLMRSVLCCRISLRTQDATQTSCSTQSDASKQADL

[27] = tested on: Glutamate receptor (Kainate); assay: [3H]-Kainic Acid binding assay; settings: 0.1 mM l-menthol; Rat whole brain
[28] = target: β1-Adrenergic receptor (Human) (Homo sapiens, UniProt P08588); assay: [3H]-; assay type: binding; settings: 0.1 mM l-menthol; Human recombinant
[29] = target: Dopamien D1 receptor (Human) (Homo sapiens, UniProt P21728); assay: [3H]–SCH–23390 hydrochloride binding assay; settings: 0.1 mM l-menthol; Human recombinant
Sequence of Dopamien D1 receptor (Human) (P21728 whole entry): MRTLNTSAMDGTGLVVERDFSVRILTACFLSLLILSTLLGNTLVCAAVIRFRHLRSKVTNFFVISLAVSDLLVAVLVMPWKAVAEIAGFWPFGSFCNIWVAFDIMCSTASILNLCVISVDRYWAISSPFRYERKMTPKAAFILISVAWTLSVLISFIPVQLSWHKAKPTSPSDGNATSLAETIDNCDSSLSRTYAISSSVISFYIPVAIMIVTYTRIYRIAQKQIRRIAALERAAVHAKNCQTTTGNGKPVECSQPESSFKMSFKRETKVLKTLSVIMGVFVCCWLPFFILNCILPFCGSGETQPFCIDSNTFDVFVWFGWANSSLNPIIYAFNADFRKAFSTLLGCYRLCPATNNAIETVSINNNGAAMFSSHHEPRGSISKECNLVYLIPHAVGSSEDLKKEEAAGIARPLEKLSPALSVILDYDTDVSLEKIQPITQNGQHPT

[30] = tested on: Glutamate receptor (AMPA); assay: D,L-alpha-[3H]-Amino-3-Hydroxy-Methylisoxazole-4-Propionic Acid; assay type: binding; settings: 0.1 mM l-menthol; Rat cerebral cortex
[31] = target: Histamine H1 receptor (Human) (Homo sapiens, UniProt P35367); assay: [3H]-Pyrilamine binding assay; settings: 0.1 mM l-menthol; Human recombinant
[32] = target: Histamine H3 receptor (Human) (Homo sapiens, UniProt Q9Y5N1); assay: N-alpha-[3H]-Methylhistamine, Dihydrochloride binding assay; settings: 0.1 mM l-menthol; Human recombinant
Sequence of Histamine H3 receptor (Human) (Q9Y5N1 whole entry): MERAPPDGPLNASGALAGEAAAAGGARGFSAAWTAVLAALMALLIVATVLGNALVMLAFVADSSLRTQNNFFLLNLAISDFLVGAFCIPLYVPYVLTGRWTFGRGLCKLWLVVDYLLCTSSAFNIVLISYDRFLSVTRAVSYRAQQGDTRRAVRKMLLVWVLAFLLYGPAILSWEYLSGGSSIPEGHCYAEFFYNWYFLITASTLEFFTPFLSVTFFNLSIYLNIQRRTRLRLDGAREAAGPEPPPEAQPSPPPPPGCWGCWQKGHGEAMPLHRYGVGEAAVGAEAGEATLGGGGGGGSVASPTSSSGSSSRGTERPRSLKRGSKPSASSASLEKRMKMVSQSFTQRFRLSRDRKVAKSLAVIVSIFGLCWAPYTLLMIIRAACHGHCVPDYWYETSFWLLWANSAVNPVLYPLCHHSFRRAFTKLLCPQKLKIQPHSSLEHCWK

[33] = target: Muscarinic M1 receptor (Human) (Homo sapiens, UniProt P11229); assay: [3H]-Scopolamine Methyl Chloride binding assay; settings: 0.1 mM l-menthol; Human recombinant
[34] = target: Muscarinic M3 receptor (Human) (Homo sapiens, UniProt P20309); assay type: binding; settings: 0.1 mM l-menthol; Human recombinant
Sequence of Muscarinic M3 receptor (Human) (P20309 whole entry): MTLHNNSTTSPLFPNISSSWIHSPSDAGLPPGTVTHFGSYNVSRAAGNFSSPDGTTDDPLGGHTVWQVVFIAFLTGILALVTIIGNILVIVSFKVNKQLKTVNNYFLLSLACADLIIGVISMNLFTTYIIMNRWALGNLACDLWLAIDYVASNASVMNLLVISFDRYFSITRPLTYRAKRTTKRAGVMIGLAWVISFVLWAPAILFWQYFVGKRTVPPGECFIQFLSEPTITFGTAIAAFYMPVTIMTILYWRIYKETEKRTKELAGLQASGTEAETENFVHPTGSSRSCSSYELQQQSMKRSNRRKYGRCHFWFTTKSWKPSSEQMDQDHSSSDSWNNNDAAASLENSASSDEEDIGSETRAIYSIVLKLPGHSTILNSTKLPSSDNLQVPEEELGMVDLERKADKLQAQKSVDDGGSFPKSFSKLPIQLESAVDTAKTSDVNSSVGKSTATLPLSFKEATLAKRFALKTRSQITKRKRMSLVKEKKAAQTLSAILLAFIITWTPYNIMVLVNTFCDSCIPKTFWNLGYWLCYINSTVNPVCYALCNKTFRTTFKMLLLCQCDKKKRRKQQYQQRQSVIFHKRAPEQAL

[35] = target: Muscarinic M4 receptor (Human) (Homo sapiens, UniProt P08173); assay: [3H]-Scopolamine Methyl Chloride binding assay; settings: 0.1 mM l-menthol; Human recombinant
[36] = target: Neurotensin NT1 receptor (Human) (Homo sapiens, UniProt P30989); assay: [125I]-Neurotensin binding assay; settings: 0.1 mM l-menthol; Human recombinant
Sequence of Neurotensin NT1 receptor (Human) (P30989 whole entry): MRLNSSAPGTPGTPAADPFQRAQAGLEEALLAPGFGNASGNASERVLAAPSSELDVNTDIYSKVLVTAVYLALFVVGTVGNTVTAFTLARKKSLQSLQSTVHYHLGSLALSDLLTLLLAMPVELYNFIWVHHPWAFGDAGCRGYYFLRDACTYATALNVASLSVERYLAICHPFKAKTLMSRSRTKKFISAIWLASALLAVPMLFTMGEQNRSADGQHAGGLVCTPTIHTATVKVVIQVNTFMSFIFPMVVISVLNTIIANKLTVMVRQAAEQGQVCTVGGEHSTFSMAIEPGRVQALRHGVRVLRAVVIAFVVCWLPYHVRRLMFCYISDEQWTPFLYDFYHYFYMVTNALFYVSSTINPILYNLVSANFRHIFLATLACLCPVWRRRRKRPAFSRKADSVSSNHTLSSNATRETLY

[37] = target: Opiate μ receptor (Human) (Homo sapiens, UniProt P35372); assay: [3H]-Diprenorphine binding assay; settings: 0.1 mM l-menthol; Human recombinant
[38] = target: Serotonin transporter (Human) (Homo sapiens, UniProt P31645); assay: [3H]-Imipramine hydrochloride binding assay; settings: 0.1 mM l-menthol; Human recombinant
[39] = tested on: mouse ambulation; assay: Measurement of mouse ambulatory activity; assay type: in vivo; settings: mice
Outline: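 Ambulometer (SAM-10) recording; 30-min adaptation, then s.c. saline or 100, 200, 400 or 800 mg/kg test compound; n = 19–20 mice per group. Each mouse's activity normalized to its total adaptation-period activity, binned per 10 min (median, quartiles); total normalized activity over 60 min post-dose compared by Kruskal-Wallis then Wilcoxon versus vehicle, P < 0.05.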

[40] = tested on: 88 different ligands for specific biomolecules; assay: Binding assay, 88 different ligands; settings: 0.1 mM l-menthol

CC(C)[C@@H]1CC[C@@H](C)C[C@H]1O [l-menthol]
Inhibition by l-Menthol (%) [1]: 24.78% | Inhibition by l-Menthol (%) [2]: 21.87% | Inhibition by l-Menthol (%) [3]: 21.62% | Inhibition by l-Menthol (%) [4]: 21.17% | Inhibition by l-Menthol (%) [5]: 16.92% | Inhibition by l-Menthol (%) [6]: 11.63% | Inhibition by l-Menthol (%) [7]: 10.09% | Inhibition by l-Menthol (%) [8]: 9.12% | Inhibition by l-Menthol (%) [9]: 8.57% | Inhibition by l-Menthol (%) [10]: 8.22% | Inhibition by l-Menthol (%) [11]: 7.89% | Inhibition by l-Menthol (%) [12]: 7.75% | Inhibition by l-Menthol (%) [13]: 7.73% | Inhibition by l-Menthol (%) [14]: 6.53% | Inhibition by l-Menthol (%) [15]: 5.74% | Inhibition by l-Menthol (%) [16]: 5.13% | Inhibition by l-Menthol (%) [17]: 5.11% | Inhibition by l-Menthol (%) [18]: 4.65% | Inhibition by l-Menthol (%) [19]: 3.79% | Inhibition by l-Menthol (%) [20]: 3.74% | Inhibition by l-Menthol (%) [21]: 2.87% | Inhibition by l-Menthol (%) [22]: 2.36% | Inhibition by l-Menthol (%) [23]: 2.21% | Inhibition by l-Menthol (%) [24]: 1.76% | Inhibition by l-Menthol (%) [25]: 1.1% | Inhibition by l-Menthol (%) [26]: 0.66% | Inhibition by l-Menthol (%) [27]: 0.14% | Inhibition by l-Menthol (%) [28]: 0% | Inhibition by l-Menthol (%) [29]: 0% | Inhibition by l-Menthol (%) [30]: 0% | Inhibition by l-Menthol (%) [31]: 0% | Inhibition by l-Menthol (%) [32]: 0% | Inhibition by l-Menthol (%) [33]: 0% | Inhibition by l-Menthol (%) [34]: 0% | Inhibition by l-Menthol (%) [35]: 0% | Inhibition by l-Menthol (%) [36]: 0% | Inhibition by l-Menthol (%) [37]: 0% | Inhibition by l-Menthol (%) [38]: 0% | Dose dependence of the ambulation-promoting effect ([39]; 100-800 mg/kg s.c., Kruskal-Wallis test P < 0.0001): dose dependent | Time of maximum ambulatory activity after administration ([39]; subcutaneous 100-800 mg/kg): 5 min | Inhibition of the binding of 32 isotope-labeled ligands (Table 3 (b)) [40]: did not measurably inhibit | Inhibition rates, 9 isotope-labeled ligands (Table 3 (a)) [40]: < 1%
